How the values were obtained:
[1] = target: Vascular endothelial growth factor receptor 2 (Homo sapiens) (UniProt P35968); assay: Inhibition of VEGFR2 at 1 uM
[2] = target: T1, Phosphorylase b kinase gamma catalytic chain, liver/testis isoform (Homo sapiens) (UniProt P15735); assay: Inhibition of PHKG2 at 1 uM
T1 sequence (whole entry): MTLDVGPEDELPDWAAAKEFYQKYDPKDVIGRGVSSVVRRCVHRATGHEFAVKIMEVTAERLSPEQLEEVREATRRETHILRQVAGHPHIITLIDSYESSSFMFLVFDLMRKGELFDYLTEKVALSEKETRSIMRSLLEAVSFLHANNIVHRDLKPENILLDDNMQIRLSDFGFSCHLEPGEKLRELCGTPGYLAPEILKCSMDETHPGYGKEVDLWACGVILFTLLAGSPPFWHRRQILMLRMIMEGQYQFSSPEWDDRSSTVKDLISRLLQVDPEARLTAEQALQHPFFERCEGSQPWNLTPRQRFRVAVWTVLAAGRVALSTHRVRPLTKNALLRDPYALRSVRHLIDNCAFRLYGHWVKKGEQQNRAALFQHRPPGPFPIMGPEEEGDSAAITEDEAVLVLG

[3] = target: T2, TGF-beta receptor type-1 (Homo sapiens) (UniProt P36897); assay: Inhibition of TGFBR1 at 1 uM
T2 sequence (whole entry): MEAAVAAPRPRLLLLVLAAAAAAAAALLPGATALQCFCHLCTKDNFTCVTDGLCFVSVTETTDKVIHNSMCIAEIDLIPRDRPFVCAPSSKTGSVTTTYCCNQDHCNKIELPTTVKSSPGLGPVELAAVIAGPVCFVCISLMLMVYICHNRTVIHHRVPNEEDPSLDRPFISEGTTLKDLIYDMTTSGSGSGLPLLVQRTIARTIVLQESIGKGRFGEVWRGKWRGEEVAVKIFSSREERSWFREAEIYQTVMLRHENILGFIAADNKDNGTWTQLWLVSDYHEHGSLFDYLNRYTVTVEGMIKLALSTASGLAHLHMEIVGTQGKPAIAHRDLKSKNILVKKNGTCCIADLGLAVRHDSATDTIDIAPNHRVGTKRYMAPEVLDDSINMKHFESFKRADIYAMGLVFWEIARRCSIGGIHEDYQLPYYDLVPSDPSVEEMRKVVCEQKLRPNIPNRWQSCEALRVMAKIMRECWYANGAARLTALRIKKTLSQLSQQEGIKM

[4] = target: Receptor tyrosine-protein kinase erbB-4 (Homo sapiens) (UniProt Q15303); assay: Inhibition of ERBB4 at 1 uM
Outline: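 Single-concentration screen using Ambit Bioscience KINOMEscan technology across a panel of 250–400 kinases. Per-kinase inhibition from this screen was summarized as S(90), the fraction of kinases inhibited by more than 90%.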

[5] = target: Cyclin-dependent kinase 7 (Homo sapiens) (UniProt P50613); assay: Inhibition of CDK7 at 1 uM
[6] = target: Dual specificity protein kinase CLK1 (Homo sapiens) (UniProt P49759); assay: Inhibition of CLK1 at 1 uM
Outline: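 Ambit KINOMEscan screen at a single concentration across a 250–400 kinase panel, recorded as percent inhibition. Selectivity was expressed as S(90), the fraction of kinases inhibited >90%.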

[7] = target: Hepatocyte growth factor receptor (Homo sapiens) (UniProt P08581); assay: Inhibition of MET at 1 uM
Outline: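 Single-concentration screen on the Ambit KINOMEscan platform, run against a panel of 250–400 kinases. Per-kinase inhibition was also summarized as S(90), the fraction of kinases inhibited by more than 90%.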

[8] = target: Serine/threonine-protein kinase pim-2 (Homo sapiens) (UniProt Q9P1W9); assay: Inhibition of PIM2 at 1 uM
[9] = target: Serine/threonine-protein kinase PAK 2 (Homo sapiens) (UniProt Q13177); assay: Inhibition of PAK2 at 1 uM
[10] = target: Myosin light chain kinase, smooth muscle (Homo sapiens) (UniProt Q15746); assay: Inhibition of MYLK at 1 uM
[11] = target: Serine/threonine-protein kinase 35 (Homo sapiens) (UniProt Q8TDR2); assay: Inhibition of STK35 at 1 uM
[12] = target: T3, Mitogen-activated protein kinase kinase kinase 19 (Homo sapiens) (UniProt Q56UN5); assay: Inhibition of YSK4 at 1 uM
T3 sequence (whole entry): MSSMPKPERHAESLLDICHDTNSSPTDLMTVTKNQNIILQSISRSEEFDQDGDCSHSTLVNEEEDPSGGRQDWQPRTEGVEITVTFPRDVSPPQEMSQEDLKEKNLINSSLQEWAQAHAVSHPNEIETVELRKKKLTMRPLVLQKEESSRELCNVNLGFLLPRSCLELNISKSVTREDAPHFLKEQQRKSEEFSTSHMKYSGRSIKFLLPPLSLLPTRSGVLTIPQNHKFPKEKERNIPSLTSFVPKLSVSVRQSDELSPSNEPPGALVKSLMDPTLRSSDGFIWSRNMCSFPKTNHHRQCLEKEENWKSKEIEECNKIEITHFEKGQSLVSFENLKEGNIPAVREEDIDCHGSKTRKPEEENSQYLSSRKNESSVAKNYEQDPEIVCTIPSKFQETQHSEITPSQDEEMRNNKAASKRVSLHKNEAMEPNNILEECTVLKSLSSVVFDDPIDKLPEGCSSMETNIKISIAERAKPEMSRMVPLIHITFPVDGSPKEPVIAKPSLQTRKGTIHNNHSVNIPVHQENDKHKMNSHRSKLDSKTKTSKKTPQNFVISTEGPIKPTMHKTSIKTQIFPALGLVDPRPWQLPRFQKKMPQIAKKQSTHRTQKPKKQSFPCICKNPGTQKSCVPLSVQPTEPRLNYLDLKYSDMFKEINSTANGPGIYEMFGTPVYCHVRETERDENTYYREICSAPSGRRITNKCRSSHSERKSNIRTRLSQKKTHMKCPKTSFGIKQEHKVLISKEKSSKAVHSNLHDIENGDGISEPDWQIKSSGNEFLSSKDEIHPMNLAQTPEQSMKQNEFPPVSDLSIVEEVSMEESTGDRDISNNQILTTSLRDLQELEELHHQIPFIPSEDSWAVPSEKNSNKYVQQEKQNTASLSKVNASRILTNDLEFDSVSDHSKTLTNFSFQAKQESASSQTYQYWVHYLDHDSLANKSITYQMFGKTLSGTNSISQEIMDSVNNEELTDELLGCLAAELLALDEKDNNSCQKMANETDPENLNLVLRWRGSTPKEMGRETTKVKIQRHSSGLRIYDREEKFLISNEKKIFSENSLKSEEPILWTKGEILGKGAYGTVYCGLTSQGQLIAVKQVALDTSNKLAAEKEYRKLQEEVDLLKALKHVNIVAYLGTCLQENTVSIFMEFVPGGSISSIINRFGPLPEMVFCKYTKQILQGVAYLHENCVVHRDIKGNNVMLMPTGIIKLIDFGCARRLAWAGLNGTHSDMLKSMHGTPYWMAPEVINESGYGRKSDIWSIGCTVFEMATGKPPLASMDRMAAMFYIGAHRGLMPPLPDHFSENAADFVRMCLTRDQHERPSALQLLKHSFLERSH

Receptor tyrosine-protein kinase erbB-4 (Homo sapiens), sequence (Q15303 whole entry): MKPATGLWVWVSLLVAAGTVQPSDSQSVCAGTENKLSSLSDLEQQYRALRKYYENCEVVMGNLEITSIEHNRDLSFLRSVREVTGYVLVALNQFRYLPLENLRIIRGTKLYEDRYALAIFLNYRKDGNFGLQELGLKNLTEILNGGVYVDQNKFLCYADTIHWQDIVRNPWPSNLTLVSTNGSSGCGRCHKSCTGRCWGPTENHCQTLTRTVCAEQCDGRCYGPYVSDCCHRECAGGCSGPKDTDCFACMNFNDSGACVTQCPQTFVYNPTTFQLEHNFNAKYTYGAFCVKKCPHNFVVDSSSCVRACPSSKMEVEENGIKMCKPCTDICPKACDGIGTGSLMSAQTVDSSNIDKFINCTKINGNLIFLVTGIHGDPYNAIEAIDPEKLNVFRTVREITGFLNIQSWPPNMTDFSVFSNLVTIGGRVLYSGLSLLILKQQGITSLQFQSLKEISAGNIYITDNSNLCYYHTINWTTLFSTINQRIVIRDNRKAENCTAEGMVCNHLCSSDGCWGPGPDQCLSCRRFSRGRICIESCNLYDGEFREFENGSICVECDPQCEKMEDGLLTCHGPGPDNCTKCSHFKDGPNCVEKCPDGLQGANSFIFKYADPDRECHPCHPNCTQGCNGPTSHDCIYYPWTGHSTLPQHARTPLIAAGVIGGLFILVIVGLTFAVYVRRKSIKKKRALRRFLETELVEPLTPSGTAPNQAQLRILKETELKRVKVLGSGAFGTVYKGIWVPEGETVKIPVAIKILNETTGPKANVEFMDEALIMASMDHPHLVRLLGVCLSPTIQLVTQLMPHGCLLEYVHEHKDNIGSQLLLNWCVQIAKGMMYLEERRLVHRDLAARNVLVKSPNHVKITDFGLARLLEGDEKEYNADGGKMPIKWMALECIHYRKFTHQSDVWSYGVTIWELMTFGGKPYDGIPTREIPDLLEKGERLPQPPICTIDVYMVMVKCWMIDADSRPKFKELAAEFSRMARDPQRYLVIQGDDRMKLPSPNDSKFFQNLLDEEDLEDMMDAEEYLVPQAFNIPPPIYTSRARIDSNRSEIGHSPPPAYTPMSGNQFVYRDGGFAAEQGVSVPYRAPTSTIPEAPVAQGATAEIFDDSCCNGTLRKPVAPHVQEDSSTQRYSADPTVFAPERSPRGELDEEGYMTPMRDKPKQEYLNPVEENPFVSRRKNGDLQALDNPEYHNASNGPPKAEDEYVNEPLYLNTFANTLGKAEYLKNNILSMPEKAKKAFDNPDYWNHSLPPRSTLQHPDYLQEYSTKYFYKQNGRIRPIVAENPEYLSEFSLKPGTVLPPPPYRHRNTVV
Myosin light chain kinase, smooth muscle (Homo sapiens), sequence (Q15746 whole entry): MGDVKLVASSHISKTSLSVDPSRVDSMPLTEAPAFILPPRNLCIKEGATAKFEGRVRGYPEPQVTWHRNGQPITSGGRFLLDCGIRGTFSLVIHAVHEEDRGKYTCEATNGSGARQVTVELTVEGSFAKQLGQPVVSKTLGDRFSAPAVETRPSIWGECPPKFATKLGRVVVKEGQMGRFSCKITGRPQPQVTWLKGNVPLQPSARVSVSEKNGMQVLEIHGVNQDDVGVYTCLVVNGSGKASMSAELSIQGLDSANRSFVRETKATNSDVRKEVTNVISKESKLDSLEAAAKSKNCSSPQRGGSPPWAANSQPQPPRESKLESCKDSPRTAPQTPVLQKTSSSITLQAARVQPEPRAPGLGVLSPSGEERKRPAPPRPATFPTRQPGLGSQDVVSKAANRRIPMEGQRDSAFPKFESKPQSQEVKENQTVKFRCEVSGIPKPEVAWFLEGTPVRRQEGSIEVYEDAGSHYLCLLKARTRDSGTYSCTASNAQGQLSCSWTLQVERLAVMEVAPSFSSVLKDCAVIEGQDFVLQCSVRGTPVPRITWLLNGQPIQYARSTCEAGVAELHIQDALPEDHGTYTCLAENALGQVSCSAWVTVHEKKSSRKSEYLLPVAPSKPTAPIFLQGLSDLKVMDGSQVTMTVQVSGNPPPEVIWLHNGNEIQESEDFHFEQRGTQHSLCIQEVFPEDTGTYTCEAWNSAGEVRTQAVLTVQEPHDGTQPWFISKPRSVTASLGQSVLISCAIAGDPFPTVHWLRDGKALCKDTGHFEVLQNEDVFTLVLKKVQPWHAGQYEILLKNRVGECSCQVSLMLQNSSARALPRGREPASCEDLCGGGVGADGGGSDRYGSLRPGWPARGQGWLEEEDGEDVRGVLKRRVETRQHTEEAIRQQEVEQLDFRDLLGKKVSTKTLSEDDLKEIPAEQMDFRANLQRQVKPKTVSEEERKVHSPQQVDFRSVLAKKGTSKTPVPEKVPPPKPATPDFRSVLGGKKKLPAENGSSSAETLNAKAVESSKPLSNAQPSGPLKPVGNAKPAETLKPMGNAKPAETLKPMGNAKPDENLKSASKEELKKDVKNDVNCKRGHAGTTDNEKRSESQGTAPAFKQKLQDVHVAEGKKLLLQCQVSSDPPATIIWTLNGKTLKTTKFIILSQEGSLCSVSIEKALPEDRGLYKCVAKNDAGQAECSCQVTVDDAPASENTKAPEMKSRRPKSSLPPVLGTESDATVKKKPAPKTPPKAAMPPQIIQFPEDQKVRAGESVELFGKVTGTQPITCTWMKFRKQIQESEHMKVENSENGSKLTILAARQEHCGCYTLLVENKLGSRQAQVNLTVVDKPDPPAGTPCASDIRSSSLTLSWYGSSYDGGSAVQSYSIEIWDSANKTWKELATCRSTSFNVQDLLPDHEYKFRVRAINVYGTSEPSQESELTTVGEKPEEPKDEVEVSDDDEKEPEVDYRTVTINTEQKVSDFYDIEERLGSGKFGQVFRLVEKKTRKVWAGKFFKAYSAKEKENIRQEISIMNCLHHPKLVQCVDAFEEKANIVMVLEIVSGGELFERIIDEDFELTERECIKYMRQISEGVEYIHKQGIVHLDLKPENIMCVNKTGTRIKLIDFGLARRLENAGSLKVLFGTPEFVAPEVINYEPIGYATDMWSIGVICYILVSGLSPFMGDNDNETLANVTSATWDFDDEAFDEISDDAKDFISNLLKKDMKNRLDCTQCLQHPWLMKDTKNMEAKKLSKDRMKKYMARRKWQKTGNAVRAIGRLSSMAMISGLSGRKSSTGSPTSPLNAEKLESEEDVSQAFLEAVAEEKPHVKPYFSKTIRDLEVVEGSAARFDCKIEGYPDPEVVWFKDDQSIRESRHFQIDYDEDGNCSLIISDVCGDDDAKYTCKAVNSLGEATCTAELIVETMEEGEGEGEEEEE
Dual specificity protein kinase CLK1 (Homo sapiens), sequence (P49759 whole entry, looked up): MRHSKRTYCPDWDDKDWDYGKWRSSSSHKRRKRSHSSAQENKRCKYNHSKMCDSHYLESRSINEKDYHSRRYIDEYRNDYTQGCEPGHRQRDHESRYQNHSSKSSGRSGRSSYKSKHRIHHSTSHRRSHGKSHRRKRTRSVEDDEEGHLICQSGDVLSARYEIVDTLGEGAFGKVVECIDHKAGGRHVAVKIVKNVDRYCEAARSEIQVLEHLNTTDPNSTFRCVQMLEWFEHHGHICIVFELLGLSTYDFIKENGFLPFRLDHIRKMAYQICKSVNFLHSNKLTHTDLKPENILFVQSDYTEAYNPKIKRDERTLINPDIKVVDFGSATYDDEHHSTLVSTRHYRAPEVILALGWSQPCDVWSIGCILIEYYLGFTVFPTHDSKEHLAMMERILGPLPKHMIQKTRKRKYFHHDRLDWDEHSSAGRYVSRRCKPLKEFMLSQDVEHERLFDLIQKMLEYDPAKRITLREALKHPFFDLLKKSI
Vascular endothelial growth factor receptor 2 (Homo sapiens), sequence (P35968 whole entry, canonical isoform): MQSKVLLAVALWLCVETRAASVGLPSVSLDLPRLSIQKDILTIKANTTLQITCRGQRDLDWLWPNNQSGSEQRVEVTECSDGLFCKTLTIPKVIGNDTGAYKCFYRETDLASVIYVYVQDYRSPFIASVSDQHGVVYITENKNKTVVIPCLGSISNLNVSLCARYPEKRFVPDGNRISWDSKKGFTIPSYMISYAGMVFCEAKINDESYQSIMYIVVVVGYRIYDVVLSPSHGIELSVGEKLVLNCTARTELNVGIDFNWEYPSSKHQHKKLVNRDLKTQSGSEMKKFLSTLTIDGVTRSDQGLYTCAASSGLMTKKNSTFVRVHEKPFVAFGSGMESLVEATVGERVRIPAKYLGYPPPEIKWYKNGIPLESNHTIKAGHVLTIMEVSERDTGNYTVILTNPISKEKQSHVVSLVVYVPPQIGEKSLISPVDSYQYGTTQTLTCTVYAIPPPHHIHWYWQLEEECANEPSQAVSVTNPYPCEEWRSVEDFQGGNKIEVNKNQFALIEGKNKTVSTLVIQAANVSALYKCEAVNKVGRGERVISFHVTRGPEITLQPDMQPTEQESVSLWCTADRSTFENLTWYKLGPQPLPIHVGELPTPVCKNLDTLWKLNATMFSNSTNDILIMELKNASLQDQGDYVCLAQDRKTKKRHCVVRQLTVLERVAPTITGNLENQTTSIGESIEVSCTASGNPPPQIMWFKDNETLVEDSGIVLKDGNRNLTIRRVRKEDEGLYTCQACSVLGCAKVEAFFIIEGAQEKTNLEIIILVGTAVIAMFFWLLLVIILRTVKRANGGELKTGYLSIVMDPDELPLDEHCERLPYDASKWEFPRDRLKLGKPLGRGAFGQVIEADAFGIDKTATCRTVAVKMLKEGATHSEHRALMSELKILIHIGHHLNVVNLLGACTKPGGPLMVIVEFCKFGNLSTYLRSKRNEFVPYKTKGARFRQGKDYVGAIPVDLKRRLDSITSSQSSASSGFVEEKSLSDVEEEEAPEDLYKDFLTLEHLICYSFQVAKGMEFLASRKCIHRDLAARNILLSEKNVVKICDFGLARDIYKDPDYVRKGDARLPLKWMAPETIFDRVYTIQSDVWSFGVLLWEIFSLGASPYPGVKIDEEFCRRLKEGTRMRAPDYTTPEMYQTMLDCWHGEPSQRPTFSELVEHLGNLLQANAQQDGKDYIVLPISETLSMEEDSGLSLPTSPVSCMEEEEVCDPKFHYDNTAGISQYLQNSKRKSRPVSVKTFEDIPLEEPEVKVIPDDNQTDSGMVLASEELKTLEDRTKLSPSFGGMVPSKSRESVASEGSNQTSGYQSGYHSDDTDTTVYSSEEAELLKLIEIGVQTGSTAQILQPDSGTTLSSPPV

| Structure (SMILES) | inhibition [1] [%] | inhibition [2] [%] | inhibition [3] [%] | inhibition [4] [%] | inhibition [5] [%] | inhibition [6] [%] | inhibition [7] [%] | inhibition [8] [%] | inhibition [9] [%] | inhibition [10] [%] | inhibition [11] [%] | inhibition [12] [%] |
| --- | --- | --- | --- | --- | --- | --- | --- | --- | --- | --- | --- | --- |
| CN1CCN(c2ccc(-c3cnc4c(c3)N(Cc3cc(F)ccc3F)CCN4)cn2)CC1 | < 50 | < 50 | < 50 | < 50 | < 50 | < 50 | < 50 | < 50 | < 50 | < 50 | < 50 | < 50 |
| CC(=O)N1CCN(c2cc(-c3cnc4c(c3)N(Cc3cc(Cl)ccc3C(F)(F)F)CCN4)ccn2)CC1 | < 50 | < 50 | < 50 | < 50 | < 50 | < 50 | 86 | < 50 | < 50 | < 50 | < 50 | < 50 |
| CN1CCN(c2ccc(-c3cnc4c(c3)N(Cc3c(F)ccc(F)c3Cl)CCN4)cn2)CC1 | < 50 | < 50 | < 50 | < 50 | < 50 | < 50 | 94 | < 50 | < 50 | < 50 | < 50 | < 50 |
| FC(F)(F)c1ccc(Cl)cc1CN1CCNc2ncc(-c3ccnc(N4CCNCC4)c3)cc21 | < 50 | < 50 | < 50 | < 50 | < 50 | < 50 | 94 | < 50 | < 50 | < 50 | < 50 | < 50 |
| CN1CCN(c2ccc(-c3cnc4c(c3)N(Cc3cc(Cl)ccc3Cl)CCN4)cn2)CC1 | < 50 | < 50 | < 50 | < 50 | < 50 | < 50 | 67 | < 50 | < 50 | < 50 | < 50 | < 50 |
| O=C(c1ccc(-c2cnc3c(c2)N(Cc2cc(Cl)ccc2C(F)(F)F)CCN3)cc1)N1CCC(N2CCCC2)CC1 | < 50 | < 50 | < 50 | < 50 | – | < 50 | 90.3 | < 50 | < 50 | – | – | – |
| O=C(O)c1ccc(-c2cnc3c(c2)N(Cc2cc(Cl)ccc2C(F)(F)F)CCN3)cc1 | < 50 | < 50 | < 50 | < 50 | – | < 50 | < 50 | < 50 | < 50 | – | – | – |
| CN1CCN(c2ccc(-c3cnc4c(c3)N(Cc3cc(Cl)ccc3C(F)(F)F)CCN4)cn2)CC1 | < 50 | < 50 | < 50 | < 50 | < 50 | < 50 | 82 | < 50 | < 50 | < 50 | < 50 | < 50 |
| O=C(c1ccc(-c2cnc3c(c2)N(Cc2cc(Cl)ccc2C(F)(F)F)CCN3)cc1)N1CCCCC1 | < 50 | < 50 | < 50 | < 50 | – | < 50 | 66 | < 50 | < 50 | – | – | – |
| COC1CCN(C(=O)c2ccc(-c3cnc4c(c3)N(Cc3cc(Cl)ccc3C(F)(F)F)CCN4)cc2)CC1 | < 50 | < 50 | < 50 | < 50 | – | < 50 | 76.6 | < 50 | < 50 | – | – | – |
